Laboratory results reported in ChEMBL document CHEMBL1156932, “Structure based drug design: development of potent and selective factor IXa (FIXa) inhibitors” (J Med Chem, 2010).
Each block holds one molecule with its values, some of them ahead of it.

Columns and labels:
[1] = Selectivity ratio of Ki for factor 10a to Ki for human recombinant factor 9a
Coagulation factor X = Coagulation factor X (Homo sapiens, UniProt P00742); experiment: Inhibition of factor 10a by amidolytic assay
How it was run: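 […] taken as the mean of at least three experiments. Variation between runs stated as under 10%.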

[2] = Protein binding in human plasma; assay type: ADME, cell-free; settings: read-out: PPB (converted)
[3] = Selectivity ratio of Ki for uPA to Ki for human recombinant factor 9a
Plasma [4] = experiment: Anticoagulant potency in human plasma assessed as concentration required to double the prothrombin time; assay type: functional
How it was run: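 Citrated plasma from healthy volunteers, centrifuged at 2000g for 10 min and held on ice. Plasma incubated 3 min at 37 C before addition of thromboplastin PT reagent (Thromborel S). Clot formation followed at 660 nm in an automated coagulation analyzer.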

Plasma [5] = experiment: Anticoagulant potency in human plasma assessed as concentration required to double the thrombin time; assay type: functional
How it was run: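 Plasma from citrated blood of healthy volunteers, centrifuged at 2000g for 10 min and kept on ice. Plasma incubated 2 min at 37 C, then thrombin reagent added. Clotting time monitored at 660 nm on an automated analyzer.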

Coagulation factor IX = Coagulation factor IX (Homo sapiens, UniProt P00740); experiment: Inhibition of human recombinant factor 9a by amidolytic assay
Coagulation factor IX, sequence (P00740 47-191 limits assumed): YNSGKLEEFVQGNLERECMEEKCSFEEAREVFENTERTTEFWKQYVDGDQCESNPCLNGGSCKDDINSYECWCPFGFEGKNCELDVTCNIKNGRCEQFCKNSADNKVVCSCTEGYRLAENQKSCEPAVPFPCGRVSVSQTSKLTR
Coagulation factor IX, sequence (P00740 227-461 limits assumed): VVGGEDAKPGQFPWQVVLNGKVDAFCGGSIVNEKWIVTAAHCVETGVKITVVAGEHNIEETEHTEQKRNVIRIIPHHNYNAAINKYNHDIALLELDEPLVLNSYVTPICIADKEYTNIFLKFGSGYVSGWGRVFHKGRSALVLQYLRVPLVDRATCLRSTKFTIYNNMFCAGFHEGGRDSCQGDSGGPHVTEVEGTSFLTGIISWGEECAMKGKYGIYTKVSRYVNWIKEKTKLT

[6] = target: Urokinase-type plasminogen activator (Homo sapiens, UniProt P00749)
Plasma [7] = experiment: Anticoagulant potency in human plasma assessed as concentration required to double the […]; assay type: functional
How it was run: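 Citrated plasma from healthy volunteers, centrifuged at 2000g for 10 min and held on ice. Plasma incubated 1 min at 37 C, aPTT reagent (FSL) added, then 3 min at 37 C. Clotting started with 0.025 M CaCl2. Clot formation read at 660 nm on an automated coagulation analyzer.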

[8] = Clearance in anesthetized Sprague-Dawley rat at 5 mg/kg, iv; assay type: ADME, organism-based; parameters: dose 5 mg/kg, route intravenous; settings: in vivo
How it was run: (§1)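 Bolus iv injection over 15 s into anesthetised rats, 3 per group. Citrated blood taken under anesthesia predose and at 2, 5, 15, 30 min and 1, 2, 3 h. Plasma obtained by centrifugation at 1700g, 20 C, 5 min, then stored at -80 C. Two acetonitrile precipitations before drug measurement. Parameters derived by noncompartmental analysis of concentration–time curve.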

[9] = AUC (0 to infinity) in anesthetized Sprague-Dawley rat at 5 mg/kg, iv; assay type: ADME, organism-based; parameters: dose 5 mg/kg, route intravenous, time infinity; settings: plasma; how it was run: as §1
[10] = Metabolic stability in human liver assessed as turnover; assay type: ADME, tissue-based; settings: read-out: Stability
[11] = Half life in anesthetized Sprague-Dawley rat at 5 mg/kg, iv; assay type: ADME, organism-based; parameters: dose 5 mg/kg, route intravenous; settings: in vivo; how it was run: as §1
[12] = Cmax in anesthetized Sprague-Dawley rat at 5 mg/kg, iv; assay type: ADME, organism-based; parameters: dose 5 mg/kg, route intravenous; settings: in vivo; how it was run: as §1

Coagulation factor X, sequence (P00742 41-179 limits assumed): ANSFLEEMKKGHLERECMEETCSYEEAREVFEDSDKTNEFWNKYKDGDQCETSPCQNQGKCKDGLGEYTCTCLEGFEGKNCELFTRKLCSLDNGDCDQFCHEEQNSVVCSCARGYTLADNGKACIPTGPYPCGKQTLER
Coagulation factor X, sequence (P00742 235-488 limits assumed): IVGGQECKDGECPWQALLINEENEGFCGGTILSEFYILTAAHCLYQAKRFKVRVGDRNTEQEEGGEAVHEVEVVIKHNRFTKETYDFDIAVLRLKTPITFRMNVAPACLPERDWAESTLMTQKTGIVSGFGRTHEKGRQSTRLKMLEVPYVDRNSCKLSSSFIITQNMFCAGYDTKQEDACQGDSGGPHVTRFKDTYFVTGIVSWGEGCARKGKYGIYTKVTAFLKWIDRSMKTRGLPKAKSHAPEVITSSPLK

SMILES: N=C(N)c1cc2c(OC(COC(=O)Nc3ccc(F)cc3)c3ccccc3)cccc2s1 (stereo not given)
- clearance [8]: 1.94 L/h/kg
- AUC(0-inf) [9]: 5.19 µM·h
- metabolised [10]: 11%
- Ratio Ki [1]: 213
- Ki (Coagulation factor X): 1.7 µM
- Ratio Ki [3]: 98
- half-life [11]: 5.5 h
- Ki (Coagulation factor IX): 0.008 µM
- Cmax [12]: 10.5 µM
- Ki [6]: 0.78 µM

SMILES: Cc1n[nH]c(C)c1NC(=O)OCC(Oc1cccc2sc(C(=N)N)cc12)c1ccccc1 (stereo not given)
- Ratio Ki [1]: 360
- Ki (Coagulation factor X): 2.84 µM
- fraction unbound [2]: 0.05
- Ratio Ki [3]: 7
- Activity (Plasma [4]): 63 µM
- Activity (Plasma [5]): >80 µM
- Ki (Coagulation factor IX): 0.008 µM
- Ki [6]: 0.058 µM
- Activity (Plasma [7]): 11.7 µM

SMILES: Cc1cc(NC(=O)OCC(Oc2cccc3sc(C(=N)N)cc23)c2ccccc2)n(C)n1 (stereo not given)
- clearance [8]: 7.76 L/h/kg
- AUC(0-inf) [9]: 0.951 µM·h
- metabolised [10]: 18%
- Ratio Ki [1]: 205
- Ki (Coagulation factor X): 2.05 µM
- fraction unbound [2]: 0.04
- Ratio Ki [3]: 17
- Activity (Plasma [4]): 57 µM
- Activity (Plasma [5]): 60 µM
- half-life [11]: 2.1 h
- Ki (Coagulation factor IX): 0.01 µM
- Cmax [12]: 5.19 µM
- Ki [6]: 0.169 µM
- Activity (Plasma [7]): 12.8 µM

SMILES: N=C(N)c1cc2c(OC(COC(=O)Nc3ccccc3CN3CCNCC3)c3ccccc3)cccc2s1 (stereo not given)
- Ratio Ki [1]: 118
- Ki (Coagulation factor X): 0.354 µM
- fraction unbound [2]: 0.05
- Ratio Ki [3]: 278
- Activity (Plasma [4]): 17 µM
- Activity (Plasma [5]): 20 µM
- Ki (Coagulation factor IX): 0.003 µM
- Ki [6]: 0.833 µM
- Activity (Plasma [7]): 5 µM

SMILES: N=C(N)c1cc2c(OC(COC(=O)Nc3c(F)cccc3F)c3ccccc3)cccc2s1 (stereo not given)
- Ratio Ki [1]: 186
- Ki (Coagulation factor X): 1.3 µM
- Ratio Ki [3]: 34
- Ki (Coagulation factor IX): 0.007 µM
- Ki [6]: 0.249 µM

More lines, main results first:

- Ratio Ki [1]: 542
- Ki (Coagulation factor X): 1.63 µM
- fraction unbound [2]: 0.04
- Ratio Ki [3]: 50
- Ki (Coagulation factor IX): 0.003 µM
- Ki [6]: 0.151 µM
SMILES: Cc1nn(C)c(CNC(C)C)c1NC(=O)OCC(Oc1cccc2sc(C(=N)N)cc12)c1ccccc1 (stereo not given)
- Activity (Plasma [4]): 29 µM
- Activity (Plasma [5]): 25 µM
- Activity (Plasma [7]): 5.9 µM

- Ratio Ki [1]: 475
- Ki (Coagulation factor X): 2.38 µM
- fraction unbound [2]: 0.05
- Ratio Ki [3]: 31
- Ki (Coagulation factor IX): 0.005 µM
- Ki [6]: 0.156 µM
SMILES: CNCc1c(NC(=O)OCC(Oc2cccc3sc(C(=N)N)cc23)c2ccccc2)c(C)nn1C (stereo not given)
- Activity (Plasma [4]): 42 µM
- Activity (Plasma [5]): 56 µM
- Activity (Plasma [7]): 7.7 µM
